# GalR3 antag = antagonists of human GalR3; inhibition, % at 3 µM; 360,000 tested, 0.44% active; AID 651719; O60755; HEK293 GalR3-CNG cAMP membrane potential fluorescence; galR3 body fused to GalR1 C-terminus;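 active means inhibition above the screen-wide average plus 3 SD, cut at about 13% in these data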;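 further: forskolin and galanin both at EC90 stimulate the cells; cAMP rise reported by CNG channel membrane potential dye signal; 0% = forskolin plus galanin with DMSO and 100% = forskolin alone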
# NR2E3 ag-1 = human photoreceptor-specific nuclear receptor agonism. Q9Y5X4. CHO-S Gal4-NCOR/VP16-NR2E3 two-hybrid, luciferase. inhibition of corepressor binding, % at 3.98 µM. 360,000 tested, 0.35% active;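 active means inhibition above the mean of all tested compounds plus 3 SD, cut at about 70% in these data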;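 further: 0% = DMSO with NR2E3 transfected cells and 100% = cells lacking NR2E3 construct; higher means lower luciferase signal from less NR2E3 corepressor binding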
# Target sequence (Q9Y5X4 whole entry, looked up, the tested form may be a part): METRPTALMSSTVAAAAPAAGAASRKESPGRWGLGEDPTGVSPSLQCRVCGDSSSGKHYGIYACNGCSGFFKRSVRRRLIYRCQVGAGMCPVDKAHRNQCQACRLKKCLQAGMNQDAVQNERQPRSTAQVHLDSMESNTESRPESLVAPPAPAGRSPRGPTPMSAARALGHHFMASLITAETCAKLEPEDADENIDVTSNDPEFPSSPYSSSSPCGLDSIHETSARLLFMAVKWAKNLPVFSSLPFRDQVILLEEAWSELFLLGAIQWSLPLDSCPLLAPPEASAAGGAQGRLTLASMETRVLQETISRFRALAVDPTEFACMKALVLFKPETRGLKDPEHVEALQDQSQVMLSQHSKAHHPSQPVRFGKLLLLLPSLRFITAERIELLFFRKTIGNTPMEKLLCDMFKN
# GASC-1 inh = human JMJD2C demethylase inhibition; Q9H3R0; inhibition, % at 2.35 µM; 330,000 tested, 0.069% active; GST-JMJD2C(1-420) H3K9me3 demethylation, DELFIA europium;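 active means more than half of a compound's replicate wells show inhibition beyond 50%, single wells judged on their own value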;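 further: signal counts dimethyl H3K9 product captured on neutravidin plate; 0% = median of DMSO wells and 100% = 0.3 times that DMSO median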
# NR2E3 ag-2 = NR2E3 (human) agonism; AID 2300; GST-NR2E3/biotin-RetCOR TR-FRET, 1536-well; 320,000 tested, 0.12% active; Q9Y5X4; inhibition of corepressor binding, % at 4.78 µM;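 active means percent inhibition above the cutoff of mean plus 3 SD of all tested compounds, set per screening campaign, cut at about 20% in these data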;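 further: 0% = DMSO wells and 100% = biotin wells as full block of FRET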
#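 Material: NR2E3–RetCOR corepressor complex / Amount: 1.35 nM GST-NR2E3 / Medium: Tris pH 7.5 / Compound: single nominal compound dose of 4.8 µM / Incubation: 5 h at 4 °C / Technique: TR-FRET, Eu(K)-anti-GST donor, streptavidin-D2 acceptor, ex 340, em 617/671 nm / Read-out basis: percent loss of FRET ratio relative to control wells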
# 697 NFkB inh = inhibitors of the PMA/ionomycin-induced NF-kB reporter in 697 B cells; 697 B-cell NF-kB luciferase reporter, 16 h; inhibition, % at 4 µM; 330,000 tested, 0.33% active; AID 435022; in the data active means inhibition above about 35%
# Jurkat NFkB inh = lowers PMA/ionomycin-induced NF-kB signal in Jurkat cells. PMA/ionomycin-induced NF-kB luciferase reporter, luminescence. inhibition, % at 4 µM. 330,000 tested, 0.53% active. AID 435003; in the data active means inhibition above about 50%
# Jurkat NFkB conf = lowers PMA/ionomycin-induced NF-kB signal in Jurkat cells; shares compounds with Jurkat NFkB inh; Jurkat NF-kB luciferase, 16 h; inhibition, % at 4 µM; 2,700 tested, 27% active;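 active means inhibition reaching about 45% at 4 µM in either replicate, limit read from the data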;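 further: plate controls were PMA/ionomycin stimulated DMSO wells for no effect and unstimulated DMSO wells for full effect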
# * marks the source's active call; other numbers are inactive results; nt = not tested or not shown. This is a sample that favours compounds with a hit; in the whole collection about 1.5% have one here.
SMILES,GalR3 antag,NR2E3 ag-1,GASC-1 inh,NR2E3 ag-2,697 NFkB inh,Jurkat NFkB inh,Jurkat NFkB conf
CCNC(=O)/C(C#N)=C/c1c(N2CC(C)OC(C)C2)nc2ccccn2c1=O (stereo not drawn),4,-19,0,-4,0,4,nt
COc1ccc(-c2cc(-c3ccccc3O)[nH]n2)cc1OC,-4,-124,4,1,-147,-156,-86
COc1ccccc1-c1cc(C(=O)Nc2cc(C)nn2-c2ccccc2)no1,-7,-52,2,3,-50,61*,32
COc1ccc(N/C=C/C(=O)c2ccc(C)cc2)c([N+](=O)[O-])c1,-3,-176,2,0,-191,-179,-84
O=c1[nH]c2ccc(NC(=S)NC3CCCCC3)cc2[nH]1,-3,-1,-25,2,-7,3,nt
O=[N+]([O-])c1ccc(-c2nc(C(Cl)Cl)c3ccccc3n2)cc1,-3,-21,-2,4,-102,97*,42
Nc1ccn([C@@H]2O[C@H](C(=O)N3CCSC3)[C@@H](O)[C@H]2O)c(=O)n1,-6,10,nt,nt,nt,nt,nt
COc1ccc(C[C@H](N)C(=O)N[C@H]2[C@@H](O)[C@H](n3cnc4c(N(C)C)ncnc43)O[C@@H]2CO)cc1,nt,3,nt,3,-5,100*,88*
COc1ccccc1C(CNC(=O)c1cc(C)nc2ccccc12)N(C)C (stereo not drawn),-5,21,2,2,3,2,nt
O=C(O)C(=O)/C(=C\c1ccc(Cl)cc1)c1ccc2ccccc2n1,-7,-58,3,-2,-84,-156,-54
CC(=O)c1ccc(NC(=O)c2ccc(CNc3c(N4CCCC4)c(=O)c3=O)cc2)cc1,-3,-2,6,-2,6,10,nt
COC(=O)/C(=C\Nc1ccc(Cl)cc1Cl)NC(=O)c1ccc(OC)cc1,4,-18,-1,-1,-2,66*,-1
CC(=O)Nc1cc2c(cc1Br)-c1ccccc1C2,-5,-56,nt,nt,nt,nt,nt
COc1ccc(CNc2nn3c(-c4cccc(C(=O)N(C)C)c4)cnc3s2)cc1,-6,-7,nt,nt,nt,nt,nt
COc1ccc(C2CC(C(F)(F)F)n3nc(C(=O)NCc4cn(C)nc4C)c(Cl)c3N2)cc1 (stereo not drawn),-7,36,-11,5,-38,-3,nt
CCO[C@@H]1OC(C(=O)NCc2nc3ccccc3[nH]2)=C[C@H](C(C)(C)C)[C@H]1CCCO,4,40,-9,0,-63,73*,55*
CCOC(=O)Nc1nc(-c2ccccc2)c(C(=O)c2ccc(Cl)cc2)s1,-5,37,-2,5,8,54*,55*
Cc1ccc(-n2nnnc2SCC(=O)Nc2ccc3c(c2)OCCO3)cc1C,2,-9,15,-1,3,-1,nt
COC(=O)C1CCN(C(=O)c2ccc(Cl)c(S(=O)(=O)NCc3cccnc3)c2)CC1,-5,-17,-1,-1,-15,2,nt
CN(C)c1ccc(/C=N\Nc2ccccn2)cc1,-9,-72,1,-2,-193,-185,-60
CC(=O)Nc1ccc(S(=O)(=O)N2c3ccc(F)cc3CCC2C)cc1 (stereo not drawn),-5,-47,-12,-1,-21,57*,42
NC1(N2SC(S)=C3CCCC=C32)CCCCC1,-6,nt,nt,nt,nt,nt,nt
COc1ccc2cc(Br)ccc2c1CC(=O)NC1CC(C)(C)NC(C)(C)C1,-9,-7,-12,9,-5,5,nt
CCCCCN1C=CC(=C2C(=O)c3ccccc3C2=O)C=C1,-2,26,15,3,-18,60*,40
CCCCCOc1ccc(Br)cc1/C(C)=N/NC1=NCCN1,-4,-18,-4,1,-23,63*,32
SMILES,GalR3 antag,NR2E3 ag-1,GASC-1 inh,NR2E3 ag-2,697 NFkB inh,Jurkat NFkB inh,Jurkat NFkB conf
Cn1c(=O)c2c(ncn2CC(COCc2ccc(Cl)cc2)OCc2ccc(Cl)cc2)n(C)c1=O (stereo not drawn),-4,9,-2,3,-5,-3,nt
CC(=O)c1cccc(S(=O)(=O)N2CCC(C(=O)Nc3cccc(C(=O)NC4CC4)c3)CC2)c1,0,0,4,0,16,13,nt
COc1ccc(CCNC(=O)CSc2nc(C)nc3sccc23)cc1OC,4,0,-8,3,1,13,nt
Cc1ccsc1CN(C(=O)c1ccc([N+](=O)[O-])cc1)C1CCS(=O)(=O)C1 (stereo not drawn),-2,-24,-14,1,0,-11,nt
O=C(NC(=S)Nc1ccc(N2CCCCC2)cc1)c1cccs1,-7,-148,3,-3,-106,-172,-108
COCc1cc(N2CCNC[C@H]2C)ccc1N1CCN(Cc2ccccc2)[C@H](C)C1,-4,nt,nt,nt,nt,nt,nt
N#CC1=C(N)Oc2c(ccc3cccnc23)C1c1ccccc1 (stereo not drawn),-9,5,4,0,-5,66*,32
CC1=C([N+](=O)[O-])C(c2ccc(Cl)cc2)NC(=O)N1C (stereo not drawn),-8,-13,0,-1,4,0,nt
N#CCC(CNc1ncc(C(F)(F)F)cc1Cl)OC(=O)c1cccc([N+](=O)[O-])c1 (stereo not drawn),-2,16,2,2,16,66*,14
Cc1ccc(NC(=O)c2ccc3ncsc3c2)cc1S(=O)(=O)N(C)C,-4,nt,-8,-3,-104,-92,nt
Cc1cc(C(=O)N2CC=C(c3ccccc3)CC2)c2ccccc2n1,-6,25,0,2,-16,67*,45
COCC(=O)Nc1ccc2c(c1)[C@H]1C[C@@H](CC(=O)NCC3CC3)O[C@H](CO)[C@H]1O2,-5,nt,nt,nt,nt,nt,nt
Cc1ccc2c(c1)N(C)/C(=C/c1cccc[n+]1C)S2,-7,-26,-20,0,9,75*,17
Cc1ccc(NC(=O)CN(C)C(=O)COc2cccc3ccc(C)nc23)cc1,2,2,1,nt,-5,-192,13
CC(=O)N(C)C1=C(N2CCOCC2)C(=O)c2ccccc2C1=O,nt,-13,99*,-9,32,87*,79*
CN(C)c1ncnc2c1ncn2C1OC(CO)C(O)C1O (stereo not drawn),0,22,2,3,-104,35,nt
Cc1nn(-c2ccccc2)c(C)c1/C=N/NC(=O)c1cc(-c2ccc(Cl)s2)[nH]n1,2,-31,3,0,-3,72*,34
COc1ccc(C(=O)Nc2ccc(-c3ccc(C)o3)cc2)cc1S(=O)(=O)N1CCOCC1,94*,-10,0,-1,15,59*,12
CCc1ccc(N2CC(C(=O)Nc3cc(C)on3)CC2=O)cc1 (stereo not drawn),-3,19,32,1,17,3,nt
